Measurements published in ChEMBL document CHEMBL1130120, “N-arylpiperazinyl-N'-propylamino derivatives of heteroaryl amides as functional uroselective alpha 1-adrenoceptor antagonists” (J Med Chem, 1997).

Assays:
[1] = target: Adrenergic receptor alpha-1 (Homo sapiens) (UniProt P35348+P25100+P35368); assay: The compound was screened in vitro for functional activity against Alpha-1 adrenergic receptor subtypes of human prostate tissue
Method in brief: (§1)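 Isolated smooth-muscle tissue with cumulative norepinephrine concentration–effect curves (rat aorta, human lower urinary tract). Affinity obtained by full Schild regression for some antagonists. […] Competitive, reversible interaction at a single subtype assumed.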

[2] = target: T1, 5-hydroxytryptamine receptor 1A (Mus musculus) (UniProt Q64264); assay: The compound's binding affinity against 5-hydroxytryptamine 1A receptor
T1 sequence (whole entry): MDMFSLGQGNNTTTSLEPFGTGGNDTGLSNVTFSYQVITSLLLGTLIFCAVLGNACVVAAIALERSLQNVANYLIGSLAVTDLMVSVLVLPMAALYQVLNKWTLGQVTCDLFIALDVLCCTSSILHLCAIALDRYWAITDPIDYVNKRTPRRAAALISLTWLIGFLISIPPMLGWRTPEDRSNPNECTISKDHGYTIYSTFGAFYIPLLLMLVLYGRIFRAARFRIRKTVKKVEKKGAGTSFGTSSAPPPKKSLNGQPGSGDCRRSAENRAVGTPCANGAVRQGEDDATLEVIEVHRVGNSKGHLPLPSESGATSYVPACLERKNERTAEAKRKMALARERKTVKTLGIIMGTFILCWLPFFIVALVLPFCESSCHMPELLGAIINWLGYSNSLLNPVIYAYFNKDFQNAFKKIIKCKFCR

[3] = target: T2, Alpha-1A adrenergic receptor (Oryctolagus cuniculus, UniProt O02824); assay: Antagonistic activity against alpha 1A/1L receptor was assessed in a rabbit bladder neck functional assay; details: read-out: pA2 (converted)
T2 sequence (O02824 whole entry): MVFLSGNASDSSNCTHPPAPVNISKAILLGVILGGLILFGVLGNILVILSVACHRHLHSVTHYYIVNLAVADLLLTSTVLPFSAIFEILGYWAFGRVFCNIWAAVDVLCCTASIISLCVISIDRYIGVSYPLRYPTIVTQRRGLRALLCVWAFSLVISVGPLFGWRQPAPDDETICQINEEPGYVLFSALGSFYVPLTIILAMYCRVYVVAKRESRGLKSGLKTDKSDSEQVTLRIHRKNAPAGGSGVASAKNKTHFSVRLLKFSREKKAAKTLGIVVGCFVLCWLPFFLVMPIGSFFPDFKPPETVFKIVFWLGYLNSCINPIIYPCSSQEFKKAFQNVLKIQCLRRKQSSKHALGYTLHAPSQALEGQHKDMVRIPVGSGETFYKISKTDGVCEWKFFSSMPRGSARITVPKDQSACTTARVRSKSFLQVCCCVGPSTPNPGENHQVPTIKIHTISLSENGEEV

[4] = target: T3, Alpha-1D adrenergic receptor (Rattus norvegicus, UniProt P23944); assay: Antagonistic activity against rat aorta for affinity estimates representative of the Alpha-1D adrenergic receptor; type: functional, tissue-based; details: read-out: pA2 (converted); method in brief: as §1
T3 sequence (P23944 whole entry): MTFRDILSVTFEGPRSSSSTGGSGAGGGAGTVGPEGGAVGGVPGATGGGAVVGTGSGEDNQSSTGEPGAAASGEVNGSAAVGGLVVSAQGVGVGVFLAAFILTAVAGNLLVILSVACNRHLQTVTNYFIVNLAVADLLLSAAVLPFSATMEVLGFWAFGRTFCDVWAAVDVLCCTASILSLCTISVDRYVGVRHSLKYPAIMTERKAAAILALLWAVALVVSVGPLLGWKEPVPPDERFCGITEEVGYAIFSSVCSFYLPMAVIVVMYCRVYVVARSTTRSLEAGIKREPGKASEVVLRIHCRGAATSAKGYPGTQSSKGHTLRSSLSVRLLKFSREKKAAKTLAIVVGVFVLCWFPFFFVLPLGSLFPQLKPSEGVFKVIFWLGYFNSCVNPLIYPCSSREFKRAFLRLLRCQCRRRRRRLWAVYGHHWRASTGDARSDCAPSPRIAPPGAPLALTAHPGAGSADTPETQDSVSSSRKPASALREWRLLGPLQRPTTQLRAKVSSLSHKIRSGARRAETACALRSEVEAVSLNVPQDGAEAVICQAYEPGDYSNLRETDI

D(2) dopamine receptor = D(2) dopamine receptor (Homo sapiens, UniProt P14416); assay: The compound's binding affinity against Dopamine receptor D2
Chain of D(2) dopamine receptor (P14416 whole entry): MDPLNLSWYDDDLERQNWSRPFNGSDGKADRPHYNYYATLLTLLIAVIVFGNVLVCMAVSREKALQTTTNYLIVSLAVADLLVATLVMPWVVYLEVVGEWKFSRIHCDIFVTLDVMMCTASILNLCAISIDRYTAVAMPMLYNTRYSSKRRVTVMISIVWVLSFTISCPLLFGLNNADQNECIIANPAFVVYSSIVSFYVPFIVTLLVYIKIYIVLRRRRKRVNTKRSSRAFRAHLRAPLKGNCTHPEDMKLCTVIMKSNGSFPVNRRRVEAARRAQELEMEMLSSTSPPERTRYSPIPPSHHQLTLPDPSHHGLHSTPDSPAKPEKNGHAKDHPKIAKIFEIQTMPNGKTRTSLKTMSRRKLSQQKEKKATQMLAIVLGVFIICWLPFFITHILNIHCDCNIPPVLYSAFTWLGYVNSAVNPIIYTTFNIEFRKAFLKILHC

[5] = target: T4, Alpha-1A adrenergic receptor (Bos taurus, UniProt P18130); assay: The compound was screened in vitro for the displacement of [3H]prazosin binding to bovine Alpha-1A adrenergic receptor
T4 sequence (P18130 whole entry): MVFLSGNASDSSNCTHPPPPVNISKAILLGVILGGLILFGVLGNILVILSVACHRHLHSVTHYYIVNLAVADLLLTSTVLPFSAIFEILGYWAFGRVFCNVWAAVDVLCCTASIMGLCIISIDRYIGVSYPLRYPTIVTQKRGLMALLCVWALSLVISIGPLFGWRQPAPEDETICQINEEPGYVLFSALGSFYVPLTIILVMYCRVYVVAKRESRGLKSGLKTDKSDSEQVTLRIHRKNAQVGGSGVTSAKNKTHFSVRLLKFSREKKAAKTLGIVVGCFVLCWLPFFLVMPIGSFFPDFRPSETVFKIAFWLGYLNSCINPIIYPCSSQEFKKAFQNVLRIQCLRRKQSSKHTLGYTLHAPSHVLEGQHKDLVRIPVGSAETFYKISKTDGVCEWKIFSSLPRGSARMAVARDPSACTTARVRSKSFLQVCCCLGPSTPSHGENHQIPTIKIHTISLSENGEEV

[6] = target: T4, Alpha-1A adrenergic receptor; assay: In vitro for the displacement of [3H]prazosin binding to bovine Alpha-1A adrenergic receptor
[7] = target: T5, Adrenergic receptor alpha-1 (Homo sapiens, UniProt P35348+P25100+P35368); assay: Activity against Alpha-1 adrenergic receptor subtypes of human prostate tissue; type: functional
T5 sequence (P35348 whole entry): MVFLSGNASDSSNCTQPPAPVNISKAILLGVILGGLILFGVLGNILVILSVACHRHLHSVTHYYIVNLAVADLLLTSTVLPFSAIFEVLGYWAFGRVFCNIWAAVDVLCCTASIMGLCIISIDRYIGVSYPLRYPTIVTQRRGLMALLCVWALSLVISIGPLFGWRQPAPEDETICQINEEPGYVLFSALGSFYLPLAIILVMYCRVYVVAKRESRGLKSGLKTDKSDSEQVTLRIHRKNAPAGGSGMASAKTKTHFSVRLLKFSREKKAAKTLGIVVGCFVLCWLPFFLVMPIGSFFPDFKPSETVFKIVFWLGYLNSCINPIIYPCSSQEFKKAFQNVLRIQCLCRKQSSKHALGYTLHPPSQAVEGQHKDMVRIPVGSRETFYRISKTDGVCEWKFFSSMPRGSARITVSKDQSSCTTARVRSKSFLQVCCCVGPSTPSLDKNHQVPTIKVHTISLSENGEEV
T5 sequence (P25100 whole entry): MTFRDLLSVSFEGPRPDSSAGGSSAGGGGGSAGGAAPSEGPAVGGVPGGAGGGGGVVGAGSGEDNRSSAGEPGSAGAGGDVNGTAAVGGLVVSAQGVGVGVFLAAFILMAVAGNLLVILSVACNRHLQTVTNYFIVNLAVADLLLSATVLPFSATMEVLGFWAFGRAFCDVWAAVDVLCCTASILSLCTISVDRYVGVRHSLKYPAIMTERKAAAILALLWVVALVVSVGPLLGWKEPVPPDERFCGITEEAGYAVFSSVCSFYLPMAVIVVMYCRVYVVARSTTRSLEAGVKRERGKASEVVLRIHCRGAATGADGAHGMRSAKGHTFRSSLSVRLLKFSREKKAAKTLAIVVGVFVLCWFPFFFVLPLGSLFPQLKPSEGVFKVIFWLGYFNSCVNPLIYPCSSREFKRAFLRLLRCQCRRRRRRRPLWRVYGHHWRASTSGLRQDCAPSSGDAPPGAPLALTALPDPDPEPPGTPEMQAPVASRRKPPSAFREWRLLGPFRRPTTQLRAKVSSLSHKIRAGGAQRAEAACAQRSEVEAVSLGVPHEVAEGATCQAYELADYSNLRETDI
T5 sequence (P35368 whole entry): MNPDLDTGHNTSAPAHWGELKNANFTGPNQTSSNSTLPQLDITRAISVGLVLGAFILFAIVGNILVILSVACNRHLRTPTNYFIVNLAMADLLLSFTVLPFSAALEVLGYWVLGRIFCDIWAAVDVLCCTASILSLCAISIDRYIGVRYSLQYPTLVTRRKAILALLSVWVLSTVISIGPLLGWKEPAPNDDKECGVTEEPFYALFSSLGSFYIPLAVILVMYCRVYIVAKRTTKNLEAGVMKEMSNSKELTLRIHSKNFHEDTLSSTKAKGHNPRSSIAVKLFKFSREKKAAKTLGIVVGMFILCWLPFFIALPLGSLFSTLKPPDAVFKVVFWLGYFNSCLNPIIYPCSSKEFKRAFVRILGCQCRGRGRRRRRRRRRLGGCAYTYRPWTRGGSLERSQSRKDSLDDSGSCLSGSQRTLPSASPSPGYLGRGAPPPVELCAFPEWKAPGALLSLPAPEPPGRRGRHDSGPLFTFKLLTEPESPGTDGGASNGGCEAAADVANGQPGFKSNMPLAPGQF
Method in brief: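 Isolated smooth-muscle tissue with cumulative norepinephrine concentration–effect curves (rat aorta, human lower urinary tract). Affinity obtained by full Schild regression for some antagonists. Competitive, reversible interaction at a single subtype assumed.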

[8] = target: T6, Alpha-2B adrenergic receptor (Rattus norvegicus, UniProt P19328); assay: The compound's binding affinity against Alpha-2B adrenergic receptor from rat kidney homogenate in the presence of phentolamine
T6 sequence (P19328 whole entry): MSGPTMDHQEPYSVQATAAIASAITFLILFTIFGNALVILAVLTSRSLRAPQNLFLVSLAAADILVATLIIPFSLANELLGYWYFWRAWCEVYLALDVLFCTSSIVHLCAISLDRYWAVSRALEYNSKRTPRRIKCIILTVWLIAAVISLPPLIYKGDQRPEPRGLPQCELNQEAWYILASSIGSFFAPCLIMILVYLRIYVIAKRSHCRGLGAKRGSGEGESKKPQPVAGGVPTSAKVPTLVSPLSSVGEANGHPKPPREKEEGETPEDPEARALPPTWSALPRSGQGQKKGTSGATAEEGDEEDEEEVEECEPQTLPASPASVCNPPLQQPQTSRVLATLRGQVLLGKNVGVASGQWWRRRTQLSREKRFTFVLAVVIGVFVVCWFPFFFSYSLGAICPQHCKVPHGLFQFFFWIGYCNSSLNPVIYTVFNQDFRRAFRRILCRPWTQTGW

| Compound | pA2 [1] | pKi [2] | Kb [3] | Kb [4] | pKi (D(2) dopamine receptor) | Ki [5] | Ki [6] | pA2 [7] | Ki [8] | Ki (D(2) dopamine receptor) |
| --- | --- | --- | --- | --- | --- | --- | --- | --- | --- | --- |
| COc1ccccc1N1CCN(CCCNc2ncccc2C(=O)N(C)C)CC1 | 8.5 | 7.6 | 1.58 nM | 20 nM | 7.4 | 0.794 nM |  |  |  |  |
| CN(C)C(=O)c1cccnc1N1CCC(NCCOc2ccccc2OCC(F)(F)F)CC1 |  |  | 1.58 nM | 63.1 nM |  |  | 1.58 nM |  |  |  |
| COc1cc(F)ccc1N1CCN(CCCNc2ncccc2C(=O)N(C)C)CC1 | 8.5 | 6.7 | 1.58 nM | 63.1 nM | 6.7 |  |  |  |  |  |
| COc1cc(F)ccc1N1CCN(CCCNc2c(C(=O)N(C)C)cnc3c2c(C)nn3C)CC1 | 9.3 | 6.5 | 1.26 nM | 316 nM | 6.4 |  |  |  |  |  |
| COc1cc2nc(N3CCN(C(=O)C4CCCO4)CC3)nc(N)c2cc1OC (racemic) [TERAZOSIN] |  |  | 20 nM |  |  |  | 2.51 nM |  |  |  |
| CC(C)(Cc1c[nH]c2ccc(Cl)cc12)NCCOc1ccccc1OCC1CC1 |  |  | 50.1 nM |  |  |  | 0.794 nM |  |  |  |
| COc1ccccc1N1CCN(CCCNc2ccncc2C(=O)N(C)C)CC1 |  |  | 12.6 nM | 50.1 nM |  |  | 0.794 nM |  |  |  |
| CN(C)C(=O)c1cccnc1NCCCN1CCN(c2ccccc2OCC2CC2)CC1 |  |  | 0.158 nM | 10 nM |  |  | 0.0794 nM |  |  |  |
| COc1ccccc1N1CCN(CCCNc2ncccc2C(=O)NC(C)(C)C)CC1 |  |  | 1.26 nM | 10 nM |  |  | 1.58 nM | 8.7 |  |  |
| Cc1nn(C)c2ncc(C(=O)N(C)C)c(NCCCN3CCN(c4ccccc4OCC(F)(F)F)CC3)c12 | 9 | 7.5 | 0.501 nM | 126 nM | 8.1 |  |  |  |  |  |
| COc1ccccc1N1CCN(CCCNc2ccccc2C(=O)N(C)C)CC1 |  |  | 1 nM | 15.8 nM |  |  | 0.398 nM |  |  |  |
| Cc1ccccc1N1CCN(CCCNc2ncccc2C(=O)N(C)C)CC1 |  |  | 2 nM | 10 nM |  |  | 0.794 nM |  |  |  |
| COc1ccccc1N1CCN(CCCNc2nc(C)cc(C)c2C(N)=O)CC1 |  |  | 10 nM | 39.8 nM |  |  | 1.58 nM |  |  |  |
| CN(C)C(=O)c1cccnc1NCCCN1CCN(c2ccccc2-c2ccccc2)CC1 |  |  | 1.26 nM | 63.1 nM |  |  |  |  | 79.4 nM | 126 nM |
| CN(C)C(=O)c1cccnc1NCCCN1CCN(c2ccccc2)CC1 |  |  | 6.31 nM | 15.8 nM |  |  | 2 nM |  |  |  |
